Laboratory results from paper PMC10262780 (Nature structural & molecular biology, 2022).
Square brackets hold non-standard residues; d marks the D form. Ends that are not written are not given here. * marks the point of attachment. FITC = O=C1OC2(c3ccc(O)cc3Oc3cc(O)ccc32)c2ccc(NC(=S)*)cc21; pS = N[C@@H](COP(=O)(O)O)C(=O)O

Experiments:
[1] = molecular target: human Retinoblastoma protein AB domain with a stabilizing loop deletion (372-787Δ582-642) (human) (UniProt P06400); assay: fluorescence polarisation
[2] = molecular target: T1, Rb (human Retinoblastoma protein AB domain) (Homo sapiens, UniProt P06400, DEL582-642); assay: Isothermal titration calorimetry; type: binding; details: ITC
T1 sequence (P06400 with tags, fused parts or gaps DEL582-642): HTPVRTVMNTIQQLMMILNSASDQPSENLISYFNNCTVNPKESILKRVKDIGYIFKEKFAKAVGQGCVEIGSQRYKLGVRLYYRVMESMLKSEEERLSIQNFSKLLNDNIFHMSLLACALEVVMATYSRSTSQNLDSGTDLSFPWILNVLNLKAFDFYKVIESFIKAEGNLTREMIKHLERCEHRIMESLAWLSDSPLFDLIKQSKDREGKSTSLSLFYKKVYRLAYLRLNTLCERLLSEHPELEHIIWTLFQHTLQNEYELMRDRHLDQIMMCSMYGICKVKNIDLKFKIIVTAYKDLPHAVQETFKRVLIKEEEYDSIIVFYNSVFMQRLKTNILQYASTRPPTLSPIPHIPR
Summary of the method: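 Human Rb AB domain (residues 372–787, loop 582–642 deleted), expressed in E. coli, in the cell at 5–30 µM. Peptide/protein titrant in the syringe at 50–300 µM. Cell and syringe samples co-dialysed 48 h at 4 °C in 20 mM sodium phosphate pH 7.0, 200 mM NaCl, 5 mM 2-mercaptoethanol, then degassed. Run at 20.0 °C unless stated, also 10–30 °C. 28 × 10-µl or 13 × 3-µl injections; enthalpy per mole of injectant fitted to a single-site model.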

[3] = molecular target: T2, human Retinoblastoma protein AB domain with a stabilizing loop deletion (372-787Δ582-642) (human, UniProt P06400 372-787, Δ582–642); assay: fluorescence polarisation
T2 sequence (looked up): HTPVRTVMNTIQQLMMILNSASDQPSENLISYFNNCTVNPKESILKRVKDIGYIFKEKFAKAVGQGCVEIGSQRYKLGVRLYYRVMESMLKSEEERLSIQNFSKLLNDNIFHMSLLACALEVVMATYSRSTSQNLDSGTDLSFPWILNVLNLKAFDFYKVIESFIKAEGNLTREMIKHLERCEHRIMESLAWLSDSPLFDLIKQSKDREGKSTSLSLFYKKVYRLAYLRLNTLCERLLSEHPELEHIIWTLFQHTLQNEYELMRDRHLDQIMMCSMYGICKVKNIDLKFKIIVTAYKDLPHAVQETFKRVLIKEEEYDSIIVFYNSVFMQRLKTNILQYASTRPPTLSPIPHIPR

[4] = molecular target: T2, human Retinoblastoma protein AB domain …; assay: fluorescence polarisation + ITC
DNA = details: Oct-1 binding to DNA; cited from earlier work
[5] = molecular target: T2, human Retinoblastoma protein AB domain …; assay: ITC
[6] = molecular target: T2, human Retinoblastoma protein AB domain …; assay: fluorescence polarisation; remark: listed apart in the source
[7] = molecular target: T1, Rb (human Retinoblastoma protein AB domain); assay: E2F competition; type: binding; details: MBP fusion protein, competition experiment
[8] = molecular target: T3, Rb (human Retinoblastoma protein AB domain, 372–787Δ582–642) (Homo sapiens, UniProt P06400, DEL582-642); assay: Fluorescence polarization direct titration of FITC-labelled constructs with Rb; type: binding
T3 sequence (P06400 with tags, fused parts or gaps DEL582-642): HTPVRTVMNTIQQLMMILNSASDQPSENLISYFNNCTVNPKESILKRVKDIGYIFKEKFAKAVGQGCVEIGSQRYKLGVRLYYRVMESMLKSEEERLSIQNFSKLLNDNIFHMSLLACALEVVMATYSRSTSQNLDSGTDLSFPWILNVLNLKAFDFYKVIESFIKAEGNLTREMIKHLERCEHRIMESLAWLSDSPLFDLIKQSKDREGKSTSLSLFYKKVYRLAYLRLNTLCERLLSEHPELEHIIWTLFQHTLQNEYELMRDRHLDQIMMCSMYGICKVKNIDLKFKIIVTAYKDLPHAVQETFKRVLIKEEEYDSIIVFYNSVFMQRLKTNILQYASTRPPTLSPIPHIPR

[9] = from direct titration KD values

Molecule: Hum-2–2x: tandem repeat of the Hum-2 (HAdV40) linker between the HAdV5 E1AE2F and E1A_(LxCxE) motifs, MBP fusion
- KD/KD,E1AWT [1]: 1.1

Molecule: 116-VPEVIDLTCHEAGFPP-131 [E1ALxCxE]
- thermodynamic origin of binding to Rb ([2]; 20 mM Sodium Phosphate pH 7.0, 200 mM NaCl, 5mM 2-mercapto ethanol, 20 °C): enthalpically driven

B1: FITC-labelled E1AΔL (domain or fragment)
chain: SHFEPPTLHELYDLDVTAPEDPNEEAVSQIFPDSVMLAVQEGIDLLTFPPAPGSPEPPHLSRQPEQPEQRALGPVSMPNLVPEVIDAAAAAGFPPSDDEDEEGEEFVLDY
modifications: FITC (fluorescein 5-isothiocyanate) on the N-terminus
- binding result [3]: binds

B2: E1AΔL: E1AWT variant with LxCxE motif mutated to poly-alanine (122-LTCHE-126Δ122-AAAA-125) (protein)
chain: SHFEPPTLHELYDLDVTAPEDPNEEAVSQIFPDSVMLAVQEGIDLLTFPPAPGSPEPPHLSRQPEQPEQRALGPVSMPNLVPEVIDAAAAAGFPPSDDEDEEGEEFVLDY
modifications: left off: MBP, end not stated, cleaved
- heat behaviour of binding to Rb (exothermic/endothermic) ([2]; Rb in cell, peptide/protein as titrant): endothermic

Molecule: VPEVIDLTCHEAGFPP[pS]DDEDEEG [E1A_(LxCxE-ACP) peptide (HAdV5 E1A 116-139, phosphorylated at Ser132)]
- fold increase in binding affinity over E1A_(LxCxE) [4]: 5 fold

B3: FITC-labelled E1AΔE (domain or fragment)
chain: SHFEPPTAAAADLDVTAPEDPNEEAVSQIFPDSVMLAVQEGIDLLTFPPAPGSPEPPHLSRQPEQPEQRALGPVSMPNLVPEVIDLTCHEAGFPPSDDEDEEGEEFVLDY
modifications: FITC (fluorescein 5-isothiocyanate) on the N-terminus
- binding result [3]: binds

B4: Oct-1: POU domain activator Oct-1 binding to DNA (protein, UniProt P14859 1-743, looked up)
POU domain, class 2, …: MNNPSETSKPSMESGDGNTGTQTNGLDFQKQPVPVGGAISTAQAQAFLGHLHQVQLAGTSLQAAAQSLNVQSKSNEESGDSQQPSQPSQQPSVQAAIPQTQLMLAGGQITGLTLTPAQQQLLLQQAQAQAQLLAAAVQQHSASQQHSAAGATISASAATPMTQIPLSQPIQIAQDLQQLQQLQQQNLNLQQFVLVHPTTNLQPAQFIISQTPQGQQGLLQAQNLLTQLPQQSQANLLQSQPSITLTSQPATPTRTIAATPIQTLPQSQSTPKRIDTPSLEEPSDLEELEQFAKTFKQRRIKLGFTQGDVGLAMGKLYGNDFSQTTISRFEALNLSFKNMCKLKPLLEKWLNDAENLSSDSSLSSPSALNSPGIEGLSRRRKKRTSIETNIRVALEKSFLENQKPTSEEITMIADQLNMEKEVIRVWFCNRRQKEKRINPPSSGGTSSSPIKAIFPSPTSLVATTPSLVTSSAATTLTVSPVLPLTSAAVTNLSVTGTSDTTSNNTATVISTAPPASSAVTSPSLSPSPSASASTSEASSASETSTTQTTSTPLSSPLGTSQVMVTASGLQTAAAAALQGAAQLPANASLAAMAAAAGLNPSLMAPSQFAAGGALLSLNPGTLSGALSPALMSNSTLATIQALASGGSLPITSLDATGNLVFANAGGAPNIVTAPLFLNPQNLSLLTSNPVSLVSAAAASAGNSAPVASLHATSTSAESIQNSLFTVASASGAASTTTTASKAQ
- Kd (DNA): 71 pM
- affinity enhancement by tethering (DNA): 2100 fold

Molecule: SPSLDQDDYLWGLEAGEGISDLFD [Human E2F2 peptide (404-427)]
- binding result [5]: binds

Molecule: {FITC}-VPEVIDLTCHEAGFPP [FITC-labelled E1A_(LxCxE) peptide (HAdV5 E1A 116-131)]
- binding result [3]: binds

B5: MBP-E1AWT (uncleaved MBP fusion of HAdV5 E1A 36-146) (domain or fragment)
chain: SHFEPPTLHELYDLDVTAPEDPNEEAVSQIFPDSVMLAVQEGIDLLTFPPAPGSPEPPHLSRQPEQPEQRALGPVSMPNLVPEVIDLTCHEAGFPPSDDEDEEGEEFVLDY
- Kd [6]: 75 ± 17 pM

B6: MBP-E1AWT: uncleaved MBP fusion protein of E1AWT (protein)
chain: SHFEPPTLHELYDLDVTAPEDPNEEAVSQIFPDSVMLAVQEGIDLLTFPPAPGSPEPPHLSRQPEQPEQRALGPVSMPNLVPEVIDLTCHEAGFPPSDDEDEEGEEFVLDY
modifications: left off: MBP, end not stated, kept
- binding affinity compared with cleaved E1AWT [7]: same binding affinity as cleaved E1AWT

B7: E1AWT: adenovirus serotype 5 (HAdV5) Early 1A protein fragment (36–146), minimal Rb binding region (protein)
chain: SHFEPPTLHELYDLDVTAPEDPNEEAVSQIFPDSVMLAVQEGIDLLTFPPAPGSPEPPHLSRQPEQPEQRALGPVSMPNLVPEVIDLTCHEAGFPPSDDEDEEGEEFVLDY
modifications: left off: MBP, end not stated, cleaved
- Ceff obtained from the affinities of the construct and the isolated motifs ([8]; Ceff=(KD,E2F*KD,LxCxE)/KD): 0.52 ± 0.09 mM
- total ΔGBINDING ([8]; binding to Rb): -14.24 kcal/mol
- affinity enhancement compared to E2F2 [8, 9]: 40 fold
- affinity enhancement compared to the individual E1A SLiMs [8, 9]: 4000 fold
